Laboratory results published in ChEMBL document CHEMBL2029238, “Contribution of phosphates and adenine to the potency of adenophostins at the IP₃ receptor: synthesis of all possible bisphosphates of adenophostin A” (J Med Chem, 2012).

Key:
Type in all cases: functional, cell-based
[1] = biological target: Inositol 1,4,5-trisphosphate-gated calcium channel ITPR1 (Rattus norvegicus, UniProt P29994); test: Agonist activity at rat IP3R1 expressed in chicken DT40 cells assessed as induction of Ca2+ release
How it was run: (§1)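 DT40 cells stably expressing only rat IP3R1 loaded with Mag-fluo-4AM (20 μM, 1 h, 20 °C). Permeabilized with saponin (10 μg/mL, 4 min, 37 °C), then washed in Mg2+-free cytosol-like medium (~200 nM free Ca2+, pH 7.0). ER Ca2+ loaded with 1.5 mM Mg-ATP for 150 s before ligand addition.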

[2] = biological target: Inositol 1,4,5-trisphosphate-gated calcium channel ITPR1 (Rattus norvegicus) (UniProt P29994); test: Agonist activity at rat IP3R1 expressed in chicken DT40 cells assessed as Ca2+ release relative to control
How it was run: as §1, with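 “addition. Release measured by luminal fluorescence (ex 485/em 520 nm) as a fraction of the 1 μM ionomycin-releasable content.” for “addition.”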

[3] = biological target: Inositol 1,4,5-trisphosphate-gated calcium channel ITPR1 (Rattus norvegicus) (UniProt P29994); test: Agonist activity at rat IP3R1 expressed in chicken DT40 cells assessed as Ca2+ release at 50 uM relative to control

Sequence of Inositol 1,4,5-trisphosphate-gated calcium channel ITPR1 (P29994 whole entry): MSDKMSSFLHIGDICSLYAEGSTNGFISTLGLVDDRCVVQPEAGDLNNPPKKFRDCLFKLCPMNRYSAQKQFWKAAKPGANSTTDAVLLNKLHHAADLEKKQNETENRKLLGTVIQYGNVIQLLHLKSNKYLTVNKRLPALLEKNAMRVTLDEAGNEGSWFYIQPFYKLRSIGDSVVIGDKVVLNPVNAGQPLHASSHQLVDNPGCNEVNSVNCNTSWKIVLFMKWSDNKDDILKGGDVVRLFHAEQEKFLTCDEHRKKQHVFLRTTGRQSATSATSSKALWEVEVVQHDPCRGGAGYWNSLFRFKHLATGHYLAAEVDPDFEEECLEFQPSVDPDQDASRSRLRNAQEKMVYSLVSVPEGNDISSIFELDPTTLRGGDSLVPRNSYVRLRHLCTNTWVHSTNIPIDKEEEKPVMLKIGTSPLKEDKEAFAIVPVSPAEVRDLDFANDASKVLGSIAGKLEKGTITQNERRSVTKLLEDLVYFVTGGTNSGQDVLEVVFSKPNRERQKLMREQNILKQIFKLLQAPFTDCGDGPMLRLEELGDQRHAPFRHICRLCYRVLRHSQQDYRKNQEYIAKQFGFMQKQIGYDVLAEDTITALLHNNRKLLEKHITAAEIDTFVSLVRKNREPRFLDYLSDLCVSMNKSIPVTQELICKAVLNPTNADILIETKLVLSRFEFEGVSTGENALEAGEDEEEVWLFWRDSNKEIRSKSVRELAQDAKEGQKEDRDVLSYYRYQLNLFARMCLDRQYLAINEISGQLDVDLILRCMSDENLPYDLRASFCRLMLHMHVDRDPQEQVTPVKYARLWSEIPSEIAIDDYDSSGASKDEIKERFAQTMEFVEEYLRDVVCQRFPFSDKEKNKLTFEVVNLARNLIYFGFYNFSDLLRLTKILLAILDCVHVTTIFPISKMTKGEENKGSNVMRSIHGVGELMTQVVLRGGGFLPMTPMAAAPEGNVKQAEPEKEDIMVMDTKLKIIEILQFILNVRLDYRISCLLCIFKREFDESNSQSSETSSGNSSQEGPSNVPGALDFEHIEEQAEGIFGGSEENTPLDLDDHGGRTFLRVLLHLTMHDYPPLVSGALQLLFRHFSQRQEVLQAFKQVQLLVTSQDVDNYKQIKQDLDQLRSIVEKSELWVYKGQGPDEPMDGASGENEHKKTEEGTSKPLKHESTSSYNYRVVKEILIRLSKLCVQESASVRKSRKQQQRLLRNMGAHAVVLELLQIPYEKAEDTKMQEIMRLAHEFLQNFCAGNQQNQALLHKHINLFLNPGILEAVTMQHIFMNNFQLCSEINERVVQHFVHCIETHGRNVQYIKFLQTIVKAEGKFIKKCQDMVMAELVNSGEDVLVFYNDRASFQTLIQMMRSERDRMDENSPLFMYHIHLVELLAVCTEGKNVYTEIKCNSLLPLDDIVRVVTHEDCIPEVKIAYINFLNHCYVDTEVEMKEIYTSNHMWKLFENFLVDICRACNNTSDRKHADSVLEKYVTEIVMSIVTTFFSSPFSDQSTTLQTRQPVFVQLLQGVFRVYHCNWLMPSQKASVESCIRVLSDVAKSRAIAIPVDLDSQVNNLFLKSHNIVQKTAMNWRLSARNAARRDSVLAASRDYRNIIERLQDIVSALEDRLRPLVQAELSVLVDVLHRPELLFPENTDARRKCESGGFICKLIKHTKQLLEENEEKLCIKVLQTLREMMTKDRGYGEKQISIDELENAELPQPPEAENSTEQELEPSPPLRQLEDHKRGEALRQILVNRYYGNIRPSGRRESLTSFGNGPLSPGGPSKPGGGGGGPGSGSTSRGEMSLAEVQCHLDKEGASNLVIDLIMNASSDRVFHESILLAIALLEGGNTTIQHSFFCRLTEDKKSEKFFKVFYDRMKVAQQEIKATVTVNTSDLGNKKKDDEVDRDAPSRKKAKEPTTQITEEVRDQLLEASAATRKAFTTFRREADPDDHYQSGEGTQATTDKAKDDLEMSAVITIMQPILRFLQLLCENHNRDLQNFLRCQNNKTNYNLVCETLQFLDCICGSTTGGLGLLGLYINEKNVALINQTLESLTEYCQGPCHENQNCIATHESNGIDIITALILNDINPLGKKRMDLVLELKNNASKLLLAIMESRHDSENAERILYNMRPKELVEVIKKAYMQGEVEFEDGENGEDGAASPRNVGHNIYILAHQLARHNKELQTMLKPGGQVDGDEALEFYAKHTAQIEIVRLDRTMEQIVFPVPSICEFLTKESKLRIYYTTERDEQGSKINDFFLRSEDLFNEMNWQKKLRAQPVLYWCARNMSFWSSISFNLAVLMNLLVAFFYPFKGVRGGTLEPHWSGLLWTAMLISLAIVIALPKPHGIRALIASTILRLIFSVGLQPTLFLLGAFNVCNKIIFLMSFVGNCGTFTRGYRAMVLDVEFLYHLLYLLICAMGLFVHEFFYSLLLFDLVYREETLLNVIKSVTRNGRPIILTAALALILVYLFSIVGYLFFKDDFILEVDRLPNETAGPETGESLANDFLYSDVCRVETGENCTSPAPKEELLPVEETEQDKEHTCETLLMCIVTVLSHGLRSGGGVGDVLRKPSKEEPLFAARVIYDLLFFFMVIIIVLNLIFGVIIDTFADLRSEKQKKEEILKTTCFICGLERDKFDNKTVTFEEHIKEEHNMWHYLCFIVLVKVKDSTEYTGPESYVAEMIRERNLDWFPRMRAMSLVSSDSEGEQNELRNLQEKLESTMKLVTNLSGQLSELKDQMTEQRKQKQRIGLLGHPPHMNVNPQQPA

How did the EC50 [1] turn out when `Nc1ncnc2c1ncn2[C@@H]1O[C@H](CO)[C@@H](O[C@H]2O[C@H](CO)[C@@H](OP(=O)(O)O)[C@H](OP(=O)(O)O)[C@H]2O)[C@H]1OP(=O)(O)O` [ADENOPHOSTIN A] was run?
The EC50 was 0.0028 µM.

Which EC50 [1] does the source give for `O=P(O)(O)O[C@@H]1[C@@H](O)[C@H](O)[C@H](O)[C@H](O)[C@H]1OP(=O)(O)O` here?
The EC50 was 8.63 µM.

What about the Activity [2] of the same compound?
The Activity was 73%.

Which results are given for `Nc1ncnc2c1ncn2[C@@H]1O[C@H](CO)[C@@H](O[C@H]2O[C@H](CO)[C@@H](OP(=O)(O)O)[C@H](OP(=O)(O)O)[C@H]2O)[C@H]1O`?
EC50 [1]: 0.107 µM; Activity [2]: 67%

What does the source list for `Nc1ncnc2c1ncn2[C@@H]1O[C@H](CO)[C@@H](O[C@H]2O[C@H](CO)[C@@H](OP(=O)(O)O)[C@H](O)[C@H]2O)[C@H]1OP(=O)(O)O`?
EC50 [1]: 53 µM; Activity [3]: 53%

Which Activity [3] does the source give for `Nc1ncnc2c1ncn2[C@@H]1O[C@H](CO)[C@@H](O[C@H]2O[C@H](CO)[C@@H](O)[C@H](OP(=O)(O)O)[C@H]2O)[C@H]1OP(=O)(O)O` here?
Its Activity is 8%.

With `O=P(O)(O)O[C@H]1[C@H](OP(=O)(O)O)[C@@H](O)C(O)O[C@@H]1CO` (stereo not given in full) as the compound, how does the EC50 [1] read?
The EC50 was 25.2 µM.

And the Activity [2]?
Its Activity is 72%.
